# According to ChEMBL document CHEMBL1130193, “Synthesis, cardiotonic activity, and structure-activity relationships of 17 beta-guanylhydrazone derivatives of 5 beta-androstane-3 beta, 14 beta-diol acting on the Na+,K(+)-ATPase receptor” (J Med Chem, 1997):
# Columns and labels:
# [1] = target: Sodium/potassium-transporting ATPase subunit alpha-1 (Canis lupus familiaris, UniProt P50997); test: Inhibition of Na+/K+ ATPase from dog kidney
# [2] = species on record: Cavia porcellus; test: In vitro inotropic activity was determined by the affects of contractile force on guinea pig left atrium; Maximal increase in force of contraction; format: functional; settings: Cardiac atrium
# How it was run: (§1)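 Isolated atrium preparations in solution bubbled with 95% O2/5% CO2, driven by platinum electrodes with square-wave pulses at 1 Hz (1 ms, twice threshold voltage). After 60 min equilibration, cumulative concentrations were added, each kept until maximal response or arrhythmias appeared.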
# [3] = species on record: Cavia porcellus; test: In vitro inotropic activity was determined by the affects of contractile force on guinea pig left atrium; format: functional, Cardiac atrium; how it was run: as §1
# [4] = Arrhythmogenic activity was determined by the onset of the first series of ectopic beats; format: functional, Heart; how it was run: as §1
# [5] = species on record: Cavia porcellus; test: (§2) In vitro inotropic activity was determined by the affects of contractile force on guinea pig left atrium.; format: functional, organism-based; settings: Cardiac atrium; how it was run: as §1
# [6] = % of preparations of arrhythmogenic activity was determined by the onset of the first series of ectopic beats; format: functional, Heart; set-up: concentration or dose not given beside the values; how it was run: as §1
# [7] = species on record: Cavia porcellus; test: as §2; format: functional, Cardiac atrium; how it was run: as §1
SMILES,IC50 [1] [µM],Emax [2] [%],concentration giving Emax [3] [µM],Activity [4] [µM],EC50 [5] [µM],Activity [6] [%],concentration giving Emax [7] [µM]
C[C@]12CC[C@H](O)C[C@H]1CC[C@@H]1[C@@H]2CC[C@]2(C)[C@@H](/C=N/N=C(N)N)CC[C@]12O.Cl,1.58,265,30,30,4,57,
C[C@]12CC[C@H](O)C[C@H]1CC[C@@H]1[C@@H]2CC[C@]2(C)[C@@H](/C=C/C=N/NC3=NCCN3)CC[C@]12O,,136,100,100,9,50,
C[C@]12CC[C@H](O)C[C@H]1CC[C@@H]1[C@@H]2CC[C@]2(C)[C@@H](/C=C/C=C/C=N/N=C(N)N)CC[C@]12O,7.94,98,100,300,15,100,
C[C@]12CC[C@H](O)C[C@H]1CC[C@@H]1[C@@H]2CC[C@]2(C)[C@@H](/C=N/NC3=NCCN3)CC[C@]12O,,129,300,300,17,0,
C[C@]12CC[C@H](O)C[C@H]1CC[C@@H]1[C@@H]2CC[C@]2(C)[C@@H](/C=N/NC3=NCCCN3)CC[C@]12O,,62,30,30,5,,
C[C@]12CC[C@H](O)C[C@H]1CC[C@@H]1[C@@H]2CC[C@]2(C)[C@@H](/C=C/C=N/N=C(N)N)CC[C@]12O,0.16,140,3,3,0.4,20,
C[C@]12CC[C@H](O)C[C@H]1CC[C@@H]1[C@@H]2CC[C@]2(C)[C@@H](CNN=C(N)N)CC[C@]12O.Cl,2,166,30,100,8,0,
C[C@]12CC[C@H](O)C[C@H]1CC[C@@H]1[C@@H]2CC[C@]2(C)[C@@H](/C=C/C3=CC(=O)OC3)CC[C@]12O,3.98,110,,300,14,0,100
C[C@]12CC[C@H](O)C[C@H]1CC[C@@H]1[C@@H]2CC[C@]2(C)[C@@H](C3=CC(=O)OC3)CC[C@]12O [DIGITOXIGENIN],0.5,200,,10,0.6,60,3
C[C@H]1O[C@@H](O[C@H]2[C@@H](O)C[C@H](O[C@H]3[C@@H](O)C[C@H](O[C@H]4CC[C@@]5(C)[C@H](CC[C@@H]6[C@@H]5C[C@@H](O)[C@]5(C)[C@@H](C7=CC(=O)OC7)CC[C@]65O)C4)O[C@@H]3C)O[C@@H]2C)C[C@H](O)[C@@H]1O [DIGOXIN],,,1,3,0.4,50,
